Measured values taken from the RNAGym collection of RNA variant scans (doi:10.1126/science.aae0568).
Fewer inactive variants are shown than the library holds.

B1: tRNA (parent)
chain: GUUCCGUUGGCGUAAUGGUAACGCGUCUCCCUCCUAAGGAGAAGACUGCGGGUUCGAGUCCCGUACGGAACG

Variants of: B1
Assay: yeast fitness relative to wild type (ratio to wild type); higher = fitter; tRNA-Arg(CCU), competitive growth, 37 C, YPD
Summary of the method: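 For this measurement, the tRNA-Arg(CCU) gene was varied by chemical synthesis at a 3% per-site mutation rate across 69 sites, and each variant was placed at the native genomic locus in Saccharomyces cerevisiae. The pooled strains went through a 24-hour competition in YPD at 37°C in six parallel replicates, with amplicons from start and end populations read by 100-nucleotide paired-end sequencing. Darwinian fitness relative to wild type followed from the change in each genotype's frequency. Genotypes needed ≥ 100 starting reads, and estimates < 0.5 were set to 0.5.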

| Variant | yeast fitness |
| --- | --- |
| U7G U28A | 0.704 |
| U7G G10C G58A | ≤ 0.5 |
| U7G G10C | 0.709 |
| U7C U16A G41C | 0.613 |
| U7C C11U G39C A45U G67A | ≤ 0.5 |
| U7G C24A C27A | ≤ 0.5 |
| U7C C29G C49U | 0.712 |
| U7G C34A C46G A65C | 0.746 |
| U7G C49U | 0.957 |
| U7G C49G | 0.729 |
| U8A A15C A20C U28C | ≤ 0.5 |
| U7G U32A C46U C60A | ≤ 0.5 |
| U7C C33G A70G | 0.57 |
| U7C G18A C22G | 0.586 |
| U7C A70C | 0.742 |
| U7C A70U | 0.692 |
| U7C C33A G58C G67A | 0.602 |
| U7G A15C U16A C33G A37C C49A C61U | 0.525 |
| U7G C27A C29U A40U | ≤ 0.5 |
| U7C G18C U59G | ≤ 0.5 |
| U7G C11G C34U G41A U64A | ≤ 0.5 |

| Variant | yeast fitness |
| --- | --- |
| U7G G48A C62U | 0.628 |
| U7G A20C G41A G50A C60U C66G | ≤ 0.5 |
| U7C C24G C31A | ≤ 0.5 |
| U7G U8G C31U U35A U47C | ≤ 0.5 |
| U7G U54C C55G | ≤ 0.5 |
| U7C C11G U13A C29U A69U | ≤ 0.5 |
| U7G A37U G50C | ≤ 0.5 |
| U7G A36U | 0.777 |
| U7G A43G | 0.806 |
| U7G A43U | 0.914 |
| U7C G12A A45C C49U C61G A65C | ≤ 0.5 |
| U7G C11G C34U G41A C46U | ≤ 0.5 |
| U7C U35G U64C A70G | ≤ 0.5 |
| U7G C11U G58A | 0.589 |
| U7C C34U C55A A65G | ≤ 0.5 |
| U7G C30U G38A C60U | 0.582 |
| U7G A37U A70U | 0.542 |
| U7G G58C C66U | 0.645 |
| U7C C24U U54A | ≤ 0.5 |
| U7C G39A | 0.913 |
| U7G A42G | 0.837 |

| Variant | yeast fitness |
| --- | --- |
| U7G U19A C34U C66U | 0.588 |
| U7C A69G | 0.817 |
| U7G C31U | 0.98 |
| U7G C30U G38A G50A U59C | ≤ 0.5 |
| U7C G23C | 0.671 |
| U7C U26C C49U | ≤ 0.5 |
| U7C G41A A42C G50C G67U | ≤ 0.5 |
| U7G A14G C22U G38A C55A | 0.555 |
| U7G C30A A69C | 0.798 |
| U7C G68C | 0.876 |
| U8A A15C G18C C49U | 0.603 |
| U7C G48A A69C | 0.695 |
| U7G C27A A36C A42U U64G A70U | ≤ 0.5 |
| U8A A14C C24U U35A G63A | 0.803 |
| U7C C46A G51A U53A C62A G68A | 0.579 |
| U7C G10A U19A G44C G67C | ≤ 0.5 |
| U7C U16C A21U C22A C49U G50C A69U | ≤ 0.5 |
| U8A A14U A15G U32C A57U | 0.599 |
| U7G G12C G23C C29G C60A | ≤ 0.5 |
| U7G C61U G68A | 0.533 |
| U7C C27U C33G C34G G44A G50A G52A | ≤ 0.5 |

| Variant | yeast fitness |
| --- | --- |
| U7G C22A U64C A70C | ≤ 0.5 |
| U7G C55G G63A G68C | 0.525 |
| U7C C11G U13G C30U | ≤ 0.5 |
| U7G G18C C31A | ≤ 0.5 |
| U8A A15G C27A | 0.549 |
| U7C U13A C24U G51A U59A A65C | 0.642 |
| U7G A14G C22U G38A C55A G67A | ≤ 0.5 |
| U7C G9A C24G A45U C49A U53A | 0.681 |
| U7G A20U C46G A57U A69C | 0.623 |
| U7G G25A C49G | 0.542 |
| U7C G12A A20C A21G C24A C27A A36C | ≤ 0.5 |
| U8A A15U C22G C31U A57C U64A G68A | ≤ 0.5 |
| U7G U19A C30G C33U C61G | ≤ 0.5 |
| U7G A15G C33G | ≤ 0.5 |
| U7G G48A A69C | 0.697 |
| U7G G25C C60A | 0.623 |
| U7G C11G C34U A37U C46A G51A | ≤ 0.5 |
| U7C C24A | 0.623 |
| U7G A14U U19A C22U C61A U64A A69U | 0.543 |
| U7G C11G C34U G41A C49U | ≤ 0.5 |
| U7G C22U G52A C55U | ≤ 0.5 |
